# Source: PubChem (several laboratories)
# Most compounds without a hit are left out; they make up all but 3.7% or so of the library.
# Mdm2 ligase inh = inhibitors of human Mdm2 E3 ubiquitin ligase; cell-based MDM2 ubiquitination luciferase reporter, 2 h; 0 = plate control, 100 = twice control, blank-subtracted; signal enhancement, % at 5 µM; 210,000 tested, 0.11% active;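 active = signal enhancement of 30% or more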;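 also: luminescence tracks abundance of the self-degrading MDM2-luciferase fusion protein; higher signal means inhibition of MDM2 E3 ligase activity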
#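 Assay system: stable mammalian line carrying autodegrading MDM2–luciferase fusion reporter; amount: 2000 cells seeded into each well; buffer or medium: DMEM; benchmarks: plate control and blank wells; signal: luciferase luminescence; timing: 2 h compound exposure at 37 °C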
# KCC2 mod = KCC2 (human) Cl- transport modulation | Q9H2X9 | KCC2 cells, thallium flux FluoZin-2 fluorescence | B-score of Tl+ flux slope (higher = more flux/activation; lower = inhibition) at 10 µM | 190,000 tested, 2.2% active | AID 1456;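 active = thallium flux slope and its plate-corrected score both differing from the plate sample mean at a set confidence after two filtering rounds, in either direction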;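 also: slope of fluorescence scaled to starting intensity during 10 to 20 s after thallium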
# Calpain2 inh = blocks pig calpain II enzyme activity | purified calpain II, fluorogenic peptide substrate, 30 min | AID 1236 | 220,000 tested, 0.37% active | inhibition, % at 16 µM;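 active = inhibition above about 50%, limit read from the data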
# Arbovirus inh = blocks arbovirus infection; arbovirus infection cell-based antiviral screen; inhibition, % at 10 µM; 200,000 tested, 0.37% active; in the data active = inhibition above about 30%
# PKD1 kinase inh = blocks activity of human protein kinase D1. Q15139. PKD1 kinase fluorescence polarization assay. inhibition, % (test concentration not listed). 200,000 tested, 0.056% active; in the data active = inhibition above about 50%
# ROMK mod = modulates human ROMK potassium channel activity | P48048 | Tet-inducible ROMK, thallium flux fluorescence; actives lie on both sides | B-score at 10 µM | 130,000 tested, 2% active;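 active = signal ratio slope over the read window, or its plate-corrected B-score, at least 3 SD from the plate mean, either direction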;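 also: B-score of the F/F0 ratio slope over 7 to 12 s after thallium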
# KCC2 secondary = KCC2 (human) modulation, secondary assay. shares compounds with KCC2 mod. HEK293-KCC2, thallium flux, FluoZin2 fluorescence; hits give high values. normalised thallium flux (F/F0 slope) at 10 µM. 3,700 tested, 15% active. AID 1713;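 active = thallium flux slope above the same plate's solvent-only control mean plus 3 SD; inconclusive = the two replicate wells disagree; inactive = no significant difference from solvent-only control wells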
# KCC2 bumet counter = thallium flux despite bumetanide block in KCC2 cells, secondary assay 3 | shares compounds with KCC2 mod | HEK293-KCC2 + bumetanide/ouabain, thallium flux FluoZin2; hits give high values | normalized thallium flux at 10 µM | 3,700 tested, 49% active | AID 1714;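 active = thallium entry rate above the same plate's blocked-transporter control wells by more than 3 SD; inconclusive = the two repeat wells disagree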;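 also: raw slope of fluorescence over initial fluorescence between 10 and 20 s after thallium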
# KCC2 secondary2 = confirmation of human KCC2 transport modulators. normalized thallium flux at 10 µM. HEK293-KCC2, thallium flux FluoZin2 fluorescence; actives lie on both sides; F/F0 rise rate, 10–20 s post-thallium. shares compounds with KCC2 mod. AID 1715. 3,700 tested, 23% active;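 active = thallium flux slope more than 3 SD above or below the plate's solvent-only control mean, mostly below; inconclusive = the two repeat wells disagreed; inactive = no significant shift from solvent-only controls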;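 also: raw slope with 0.1% DMSO as baseline and bumetanide as block control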
# HEK counter1 = counter-screen for KCC2 modulators: effect in parental HEK293 cells; shares compounds with KCC2 mod; thallium flux FluoZin2, ouabain; baseline-ratio fluorescence slope, 10–20 s after thallium; thallium flux rate (normalised fluorescence) at 10 µM; 3,700 tested, 46% active; AID 1716;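 active = thallium flux rate significantly above the same plate's solvent-only control wells, beyond their mean plus 3 SD; inconclusive = the two replicate wells gave conflicting results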
# KCC2 ouabain = KCC2 (human) modulation, ouabain retest; shares compounds with KCC2 mod; HEK293-KCC2, thallium flux FluoZin2 fluorescence; bidirectional: low = inhibitor, high = activator; raw Tl+ flux slope (below DMSO = inhibition, above = activation) at 10 µM; 3,700 tested, 48% active; AID 1717;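 active = thallium flux slope beyond 3 SD from same-plate DMSO control mean in most replicates, usually higher, sometimes lower; inconclusive = repeat tests gave conflicting results; inactive = no significant difference from controls in most replicates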;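 also: slope of initial-normalized fluorescence between seconds 10 and 20 after thallium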
# HEK counter2 = parental HEK flux effect, counter-screen 2 | thallium flux slope at 10 µM | shares compounds with KCC2 mod | HEK293 parental, thallium flux FluoZin-2 fluorescence slope | 3,700 tested, 33% active;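 active = thallium flux slope above the same plate's solvent-control mean plus 3 SD in both duplicate wells; inconclusive = duplicate wells that disagreed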;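 also: run without ouabain in cells lacking the KCC2 cotransporter; slope of fluorescence scaled to its starting value between 10 and 20 s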
# The depositor's hits bear a star; i = inactive; ? = inconclusive; . = not tested or not shown.
SMILES,Mdm2 ligase inh,KCC2 mod,Calpain2 inh,Arbovirus inh,PKD1 kinase inh,ROMK mod,KCC2 secondary,KCC2 bumet counter,KCC2 secondary2,HEK counter1,KCC2 ouabain,HEK counter2
CNC(=O)CSc1nc(N)c2c3c(sc2n1)CCC3,-6.0,-5.85*,-8.1,-9.0,-2.9,.,0.0109,0.00649,0.034,0.00773,0.022,0.0103
CCOC(=O)c1nc(C)sc1-c1ccnn1S(=O)(=O)c1ccc(C)cc1,-18.7,-0.157,-4.0,.,.,.,.,.,.,.,.,.
C=CCNC(=S)N/N=C(\C)c1cccc(OC)c1,2.0,4.86*,7.2,-6.1,0.2,-0.679,0.0126*,0.0426*,0.0317,0.015*,0.0255,0.0119*
S=c1[nH]nc(-c2ccccn2)n1/N=C/c1ccc(-c2ccccc2Cl)o1,-4.9,132*,12.4,5.4,-6.2,0.327,0.122*,0.138*,0.0307,0.131*,0.148*,0.0132*
COc1cccc(/C=c2\s/c(=C/C(=O)c3ccc(C)cc3)[nH]c2=O)c1OC,-1.2,4.67*,-14.7,0.9,-11.0,.,0.00547,?,0.0348,0.0113*,0.0261*,?
Cc1ccc(OCCOc2ccc(Br)cc2)c([N+](=O)[O-])n1,-19.8,.,5.5,-5.2,6.4,-0.534,.,.,.,.,.,.
NCCCCCC(=O)N/N=C/c1coc2ccccc2c1=O,3.8,-2.27,-18.8,.,.,-1.09,.,.,.,.,.,.
CC(C)NC(=O)C1CCN(C(=O)C(C(=O)c2ccccc2)n2cc(Cl)ccc2=O)CC1 (stereo unspecified),-7.8,-4.29*,1.0,3.3,-13.2,.,0.00981,?,0.0364,0.00963*,0.0237,?
Cc1ccc(C(=O)NC(=S)N2CC(C)OC(C)C2)cc1[N+](=O)[O-] (stereo unspecified),-5.9,.,-9.1,1.2,-5.8,.,0.0183*,0.0371*,0.0305,0.0212*,0.035*,0.0126*
Cc1noc(C)c1COc1ccc(C(=O)OCC(=O)NC2CCCCC2C)cc1 (stereo unspecified),-13.6,0.817,24.8,3.5,-5.7,.,0.009,0.0055,0.0329,0.00796,0.0183,?
C=CCn1c(Cc2cccs2)nnc1SC/C=C/c1ccccc1,-10.8,-3.99*,18.2,-2.7,-2.8,-1.43,0.00514,?,?,0.0053*,0.014*,0.00848*
Cc1ccc(-n2nnnc2SCC(=O)NC2CCCc3ccccc32)cc1 (stereo unspecified),.,-4.6*,15.7,-1.2,-3.6,-1.76,0.00677,0.00333*,0.0255*,?,0.014*,0.00947
COC1=C/C(=C/c2c(N)n3nc(-c4ccc(C)cc4)sc3nc2=O)C=CC1=O,3.6,9.79*,-72.2,31.9*,-8.2,-1.55,0.00651,0.0629*,?,0.083*,?,0.024*
CCOC(=O)c1sc2nc(C)nc(NCc3cccnc3)c2c1C,-15.6,-1.37,-164.1,1.8,-1.6,0.155,.,.,.,.,.,.
Cc1ccc(C2=NNC(c3cccc(F)c3)S2)cc1 (stereo unspecified),-81.9,10.2*,-34.4,-3.2,-4.2,0.987,0.00622,?,0.0304,0.00848,0.0203,?
COc1ccc(NC(=O)CCC(=O)N(Cc2ccc(OC)c(OC)c2)c2nccs2)c(OC)c1,-10.0,.,-6.2,-7.7,-4.8,0.875,.,.,.,.,.,.
O=c1[nH]c(CSc2nc3ccccc3s2)nc2cc(Cl)ccc12,-3.6,6.25*,-30.3,.,.,0.563,0.0107,0.0143*,0.0329,?,?,0.0114
O=C1CCC([N+](=O)[O-])C(c2cc3c(cc2Cl)OCO3)N1 (stereo unspecified),-3.3,0.0278,9.1,1.9,0.5,-0.134,.,.,.,.,.,.
Cc1ccc(-c2nc(=S)c3c(n2Cc2ccco2)CC(C)(C)OC3)cc1,0.4,.,-22.5,3.5,1.7,-0.00169,0.0174*,0.025*,0.033,0.0114*,0.0282,0.0119*
CC(C)NCC1CCc2cc(CO)c([N+](=O)[O-])cc2N1 (stereo unspecified),-7.5,0.682,-0.4,.,.,.,.,.,.,.,.,.
COc1ccc(/C(C)=N/NC(=S)NCCc2ccccc2)cc1,-0.8,7.73*,21.4,4.1,-0.4,-0.64,0.0105,0.0162*,0.0304,0.021*,?,?
Oc1c(I)cc(Cl)c2cccnc12,.,76.9*,-1.1,-25.3,-6.4,.,0.00789,0.104*,0.067*,0.105*,0.11*,0.0408*
CC1CN(S(=O)(=O)c2ccc(Cl)c(C(F)(F)F)c2)CC(C)O1 (stereo unspecified),-8.7,0.006,15.3,10.2,-3.9,.,.,.,.,.,.,.
CCOc1nc(-c2ccncc2)nc2ccccc12,-20.5,-1.16,26.3,-5.3,-2.1,-0.829,0.00702,0.00404,?,0.00634,0.0165,0.00957
COc1ccc(Nc2nc(N)c([N+](=O)[O-])c(NCc3ccccc3)n2)cc1,-5.3,0.707,25.0,.,.,.,.,.,.,.,.,.
SMILES,Mdm2 ligase inh,KCC2 mod,Calpain2 inh,Arbovirus inh,PKD1 kinase inh,ROMK mod,KCC2 secondary,KCC2 bumet counter,KCC2 secondary2,HEK counter1,KCC2 ouabain,HEK counter2
COc1ccc2nc(N=Nc3c(O)ccc4ccccc34)sc2c1,-24.4,13.5*,-31.6,-33.3,0.5,0.87,0.0131*,0.0503*,0.0358,0.0249*,0.0336*,0.0157*
O=CNn1cnc2c(oc3nc(-c4ccccc4)cc(-c4ccco4)c32)c1=O,-20.3,-0.917,i,17.2,-8.8,-0.912,.,.,.,.,.,.
COc1ccc(CCNC(=O)C2CCN(S(C)(=O)=O)CC2)cc1,-11.1,-3.36*,-24.5,4.0,13.9,0.658,0.00755,0.004,0.0269,0.00742,0.0188,0.00952
COc1ccc(NC(=S)NCCCc2ccccc2)cc1,-1.1,-4.79*,-4.6,11.1,-2.8,0.0125,0.0147,?,0.0229*,0.00669,0.0147,0.00937
N#C/C(=C\c1cc([N+](=O)[O-])ccc1Cl)C(N)=O,9.4,0.296,-9.9,5.1,4.6,-0.621,.,.,.,.,.,.
CCOC(=O)C1(CCCc2ccccc2)CCN(C(=O)C2=C(C)OCCO2)CC1,-13.7,-4.49,-7.7,1.4,3.8,-1.15,.,.,.,.,.,.
